Measured values from ChEMBL document CHEMBL1134521, “Characterization of melanocortin NDP-MSH agonist peptide fragments at the mouse central and peripheral melanocortin receptors” (J Med Chem, 2001).
Where a SMILES comes first, the peptide text is derived from it. [ ]: non-standard residue; d: D form.

Key:
Melanocortin receptor 5 [1] = target: T1, Melanocortin receptor 5 (Mus musculus, UniProt P41149); experiment: Functional activity at the mouse melanocortin 5 receptor
How it was run: (§1)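 HEK-293 cells stably expressing the mouse receptor (calcium phosphate transfection, G418 1 mg/mL), transfected with CRE/β-galactosidase reporter. Lysates read at OD405 with ONPG at 37 °C, normalized to protein and forskolin (10^-4 M) response. EC50 from curve fit, at least three independent experiments.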

Melanocortin receptor 3 [2] = target: T2, Melanocortin receptor 3 (Mus musculus, UniProt P33033); experiment: Functional activity at the mouse melanocortin 3 receptor; how it was run: as §1
Melanocortin receptor 4 = Melanocortin receptor 4 (Mus musculus, UniProt P56450); experiment: Functional activity at the mouse melanocortin 4 receptor; how it was run: as §1
[3] = target: T3, Melanocyte-stimulating hormone receptor (Mus musculus, UniProt Q01727); experiment: Functional activity at the mouse melanocortin 1 receptor; how it was run: as §1
[4] = target: T3, Melanocyte-stimulating hormone receptor; experiment: Functional activity at the mouse melanocortin 1 receptor at 100 uM; Slight agonist
Melanocortin receptor 5 [5] = target: T1, Melanocortin receptor 5; experiment: Functional activity at the mouse melanocortin 5 receptor at 100 uM; Slight agonist
Melanocortin receptor 3 [6] = target: T2, Melanocortin receptor 3; experiment: Functional activity at the mouse melanocortin 3 receptor at 100 uM; Slight agonist

T3 sequence (Q01727 whole entry): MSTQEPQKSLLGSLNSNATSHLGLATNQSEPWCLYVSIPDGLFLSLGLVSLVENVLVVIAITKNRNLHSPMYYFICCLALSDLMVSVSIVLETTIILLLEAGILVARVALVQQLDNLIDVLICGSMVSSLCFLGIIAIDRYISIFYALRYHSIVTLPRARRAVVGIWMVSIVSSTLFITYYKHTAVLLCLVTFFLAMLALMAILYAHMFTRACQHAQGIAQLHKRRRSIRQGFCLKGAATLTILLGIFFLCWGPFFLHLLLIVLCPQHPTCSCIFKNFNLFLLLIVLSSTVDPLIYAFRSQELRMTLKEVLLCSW
T1 sequence (P41149 whole entry): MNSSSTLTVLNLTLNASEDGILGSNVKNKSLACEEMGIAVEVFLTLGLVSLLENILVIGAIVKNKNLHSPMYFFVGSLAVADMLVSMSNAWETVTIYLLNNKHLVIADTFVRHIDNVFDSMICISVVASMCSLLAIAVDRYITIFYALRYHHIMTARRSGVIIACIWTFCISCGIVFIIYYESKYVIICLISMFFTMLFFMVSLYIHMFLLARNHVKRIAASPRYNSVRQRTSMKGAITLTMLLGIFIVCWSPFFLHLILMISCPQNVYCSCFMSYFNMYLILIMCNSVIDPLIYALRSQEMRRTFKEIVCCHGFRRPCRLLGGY
T2 sequence (P33033 whole entry): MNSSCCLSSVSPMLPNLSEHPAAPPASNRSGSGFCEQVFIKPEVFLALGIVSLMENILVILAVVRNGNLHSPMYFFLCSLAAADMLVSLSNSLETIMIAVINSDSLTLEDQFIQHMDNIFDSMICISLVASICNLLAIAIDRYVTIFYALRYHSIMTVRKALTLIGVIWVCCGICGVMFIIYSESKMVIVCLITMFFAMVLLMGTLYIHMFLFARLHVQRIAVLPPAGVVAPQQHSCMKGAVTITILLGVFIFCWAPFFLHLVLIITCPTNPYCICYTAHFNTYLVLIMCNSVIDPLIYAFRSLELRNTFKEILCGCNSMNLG
Melanocortin receptor 4, sequence (P56450 whole entry): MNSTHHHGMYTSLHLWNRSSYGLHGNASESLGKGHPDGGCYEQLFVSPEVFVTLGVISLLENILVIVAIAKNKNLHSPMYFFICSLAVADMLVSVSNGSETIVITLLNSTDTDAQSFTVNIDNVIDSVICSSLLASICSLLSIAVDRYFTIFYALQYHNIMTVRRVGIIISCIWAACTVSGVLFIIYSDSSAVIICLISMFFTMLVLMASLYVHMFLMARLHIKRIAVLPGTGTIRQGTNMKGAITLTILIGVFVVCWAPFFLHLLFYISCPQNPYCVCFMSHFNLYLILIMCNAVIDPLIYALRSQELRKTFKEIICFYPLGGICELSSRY

Row | Structure (SMILES) | EC50 (Melanocortin receptor 5 [1]) [nM] | EC50 (Melanocortin receptor 3 [2]) [nM] | EC50 (Melanocortin receptor 4) [nM] | EC50 [3] [nM] | EC50 [4] | EC50 (Melanocortin receptor 5 [5]) | EC50 (Melanocortin receptor 3 [6])
1 | CC(=O)N[C@H](Cc1ccccc1)C(=O)N[C@@H](CCCN=C(N)N)C(=O)N[C@H](Cc1c[nH]c2ccccc12)C(N)=O | 6880 | > 100000 | 11200 |  | Partial agonist |  | 
2 | CC(=O)N[C@@H](Cc1c[nH]cn1)C(=O)N[C@@H](Cc1ccccc1)C(=O)N[C@@H](CCCN=C(N)N)C(=O)N[C@H](Cc1c[nH]c2ccccc12)C(N)=O | 317 |  | 6620 |  |  |  | 
3 | CC(=O)N[C@@H](Cc1ccccc1)C(=O)N[C@@H](CCCNC(=N)N)C(=O)N[C@@H](Cc1c[nH]c2ccccc12)C(N)=O (Ac-Phe-Arg-Trp-NH2) |  | > 100000 | > 100000 | 5870 |  |  | 
4 | CC(=O)N[C@@H](Cc1ccccc1)C(=O)N[C@@H](CCCN=C(N)N)C(=O)N[C@@H](Cc1c[nH]c2ccccc12)C(N)=O (Ac-Phe-Arg-Trp-NH2) |  |  |  |  |  | Partial agonist | 
5 | CC(=O)N[C@@H](Cc1cnc[nH]1)C(=O)N[C@H](Cc1ccccc1)C(=O)N[C@@H](CCCNC(=N)N)C(=O)N[C@H](Cc1c[nH]c2ccccc12)C(N)=O | 61.3 |  | 154 |  |  |  | 
6 | CC(=O)N[C@@H](Cc1c[nH]cn1)C(=O)N[C@@H](Cc1ccccc1)C(=O)N[C@@H](CCCN=C(N)N)C(=O)N[C@@H](Cc1c[nH]c2ccccc12)C(N)=O | 103 |  | 2110 |  |  |  | 
7 | CC(=O)N[C@H](Cc1ccccc1)C(=O)N[C@@H](CCCN=C(N)N)C(=O)N[C@@H](Cc1c[nH]c2ccccc12)C(N)=O (Ac-[dF]-Arg-Trp-NH2) | 1660 |  | 2320 | 4540 |  |  | Partial agonist

The remaining compounds from weak to strong by EC50 (Melanocortin receptor 4), led by results:

Row | EC50 (Melanocortin receptor 5 [1]) [nM] | EC50 (Melanocortin receptor 3 [2]) [nM] | EC50 (Melanocortin receptor 4) [nM] | EC50 [3] [nM] | EC50 [4] | EC50 (Melanocortin receptor 5 [5]) | EC50 (Melanocortin receptor 3 [6]) | Structure (SMILES)
8 | 3.46 |  | 10.2 |  |  |  |  | CC(=O)N[C@@H](Cc1cnc[nH]1)C(=O)N[C@H](Cc1ccccc1)C(=O)N[C@@H](CCCN=C(N)N)C(=O)N[C@@H](Cc1c[nH]c2ccccc12)C(N)=O
9 | 0.42 | 15.2 | 4.31 | 8.94 |  |  |  | CC(=O)N[C@@H](CCC(=O)O)C(=O)N[C@@H](Cc1c[nH]cn1)C(=O)N[C@H](Cc1ccccc1)C(=O)N[C@@H](CCCN=C(N)N)C(=O)N[C@@H](Cc1c[nH]c2ccccc12)C(N)=O
10 | 0.59 | 0.39 | 0.94 | 0.045 |  |  |  | CCCC[C@H](NC(C)=O)C(=O)N[C@@H](CCC(=O)O)C(=O)N[C@@H](Cc1c[nH]cn1)C(=O)N[C@H](Cc1ccccc1)C(=O)N[C@@H](CCCN=C(N)N)C(=O)N[C@@H](Cc1c[nH]c2ccccc12)C(=O)NCC(N)=O
11 | 0.53 | 0.29 | 0.78 | 0.036 |  |  |  | CCCC[C@H](NC(=O)[C@H](CO)NC(=O)[C@H](Cc1ccc(O)cc1)NC(=O)[C@H](CO)NC(C)=O)C(=O)N[C@@H](CCC(=O)O)C(=O)N[C@@H](Cc1cnc[nH]1)C(=O)N[C@H](Cc1ccccc1)C(=O)N[C@@H](CCCNC(=N)N)C(=O)N[C@@H](Cc1c[nH]c2ccccc12)C(N)=O
12 | 0.39 | 0.26 | 0.45 | 0.034 |  |  |  | CCCC[C@H](NC(C)=O)C(=O)N[C@@H](CCC(=O)O)C(=O)N[C@@H](Cc1c[nH]cn1)C(=O)N[C@H](Cc1ccccc1)C(=O)N[C@@H](CCCN=C(N)N)C(=O)N[C@@H](Cc1c[nH]c2ccccc12)C(N)=O
13 | 0.17 | 6.82 | 0.45 | 0.49 |  |  |  | CC(=O)N[C@@H](Cc1c[nH]cn1)C(=O)N[C@H](Cc1ccccc1)C(=O)N[C@@H](CCCN=C(N)N)C(=O)N[C@@H](Cc1c[nH]c2ccccc12)C(=O)NCC(=O)N[C@@H](CCCCN)C(=O)N1CCC[C@H]1C(=O)N[C@H](C(N)=O)C(C)C
14 | 0.46 | 0.16 | 0.44 | 0.018 |  |  |  | CCCC[C@H](NC(=O)[C@H](CO)NC(=O)[C@H](Cc1ccc(O)cc1)NC(=O)[C@H](CO)NC(C)=O)C(=O)N[C@@H](CCC(=O)O)C(=O)N[C@@H](Cc1c[nH]cn1)C(=O)N[C@H](Cc1ccccc1)C(=O)N[C@@H](CCCN=C(N)N)C(=O)N[C@@H](Cc1c[nH]c2ccccc12)C(=O)NCC(=O)N[C@@H](CCCCN)C(N)=O
15 | 0.46 | 0.11 | 0.32 | 0.021 |  |  |  | CCCC[C@H](NC(C)=O)C(=O)N[C@@H](CCC(=O)O)C(=O)N[C@@H](Cc1cnc[nH]1)C(=O)N[C@H](Cc1ccccc1)C(=O)N[C@@H](CCCNC(=N)N)C(=O)N[C@@H](Cc1c[nH]c2ccccc12)C(=O)NCC(=O)N[C@@H](CCCCN)C(=O)N1CCC[C@H]1C(=O)N[C@H](C(N)=O)C(C)C
